Laboratory results: ChEMBL document CHEMBL1629656, “Oritavancin kills stationary-phase and biofilm Staphylococcus aureus cells in vitro” (Antimicrob Agents Chemother, 2009)
≈ marks a conversion by molar mass, not a printed value. Calls of active or inactive are those of the source. The rule behind the calls is not given here.

Assays:
[1] = system: Staphylococcus aureus; assay: Antimicrobial activity against exponential-phase methicillin-sensitive Staphylococcus aureus ATCC 29213 assessed as membrane depolarization at 4 ug/ml after 30 mins using DiSC3(5) dye based fluorescence spectrophotometry; assay type: functional, organism-based
Method in brief: (§1)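 Cells loaded with 1.5 μM DiSC3(5) 30 min in the dark at ambient temperature, diluted to OD600 0.005. Drug added without polysorbate 80. Fluorescence (ex 612/em 665 nm) followed for 30 min. Three repeats.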

[2] = system: Staphylococcus aureus; assay: Antimicrobial activity against stationary-phase methicillin-sensitive Staphylococcus aureus ATCC 29213 membrane depolarization at 4 ug/ml after 30 mins using DiSC3(5) dye based fluorescence spectrophotometry; assay type: functional, organism-based; method in brief: as §1
[3] = system: Staphylococcus aureus; assay: Bactericidal activity against stationary-phase methicillin-sensitive Staphylococcus aureus ATCC 29213 grown on nutrient-depleted CAMHB medium at 16 ug/ml after 24 hrs by time kill analysis; assay type: functional, organism-based
Method in brief: (§2)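 Overnight stationary-phase cultures inoculated at ~10^7 CFU/ml into strain-matched spent CAMHB (pH 7.0, filter-sterilized). Oritavancin was kept at 0.002% polysorbate 80; daptomycin wells had 50 μg/ml CaCl2. Incubation at 37°C, 225 rpm. Samples were charcoal-quenched (25 mg/ml) before plating; points are means of duplicates. Bactericidal means ≥3-log drop at 24 h versus inoculum. ≥3 repeats.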

[4] = system: Staphylococcus aureus; assay: Bactericidal activity against stationary-phase methicillin-sensitive Staphylococcus aureus ATCC 29213 grown on nutrient-depleted CAMHB medium at 4 ug/ml after 24 hrs by time kill analysis; assay type: functional, organism-based; method in brief: as §2
[5] = system: Staphylococcus aureus; assay: Bactericidal activity against exponential-phase methicillin-sensitive Staphylococcus aureus ATCC 29213 grown on nutrient-depleted CAMHB medium at 0.5 ug/ml after 24 hrs by time kill analysis; assay type: functional, organism-based
[6] = system: Staphylococcus aureus; assay: Bactericidal activity against exponential-phase methicillin-sensitive Staphylococcus aureus ATCC 29213 grown on nutrient-depleted CAMHB medium at 16 ug/ml after 24 hrs by time kill analysis; assay type: functional, organism-based
[7] = system: Staphylococcus aureus; assay: Bactericidal activity against exponential-phase methicillin-sensitive Staphylococcus aureus ATCC 29213 grown on nutrient-depleted CAMHB medium at 4 ug/ml after 24 hrs by time kill analysis; assay type: functional, organism-based
[8] = system: Staphylococcus aureus; assay: Bactericidal activity against stationary-phase methicillin-resistant Staphylococcus aureus ATCC 33591 grown on nutrient-depleted CAMHB medium at 4 ug/ml after 24 hrs by time kill analysis; assay type: functional, organism-based; method in brief: as §2
[9] = system: Staphylococcus aureus; assay: Bactericidal activity against stationary-phase methicillin-resistant Staphylococcus aureus ATCC 33591 grown on nutrient-depleted CAMHB medium at 2 ug/ml after 24 hrs by time kill analysis; assay type: functional, organism-based; method in brief: as §2
[10] = system: Staphylococcus aureus; assay: Bactericidal activity against stationary-phase vancomycin-resistant Staphylococcus aureus isolate VRS5 grown on nutrient-depleted CAMHB medium at 4 ug/ml after 24 hrs by time kill analysis; assay type: functional, organism-based; method in brief: as §2
[11] = system: Staphylococcus aureus; assay: Antimicrobial activity against stationary-phase methicillin-sensitive Staphylococcus aureus ATCC 29213 assessed as membrane permeability at 4 ug/ml after 30 mins by propidium iodide staining-based fluorescence spectrophotometry; assay type: functional, organism-based
Method in brief: (§3)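 Cells prepared as for depolarization, in HEPES-CaCl2 buffer with glucose (exponential) or without (stationary), OD600 0.005. Syto 9 at 5 μM and propidium iodide at 30 μM. Drug added without polysorbate 80. Loss of Syto 9 fluorescence (ex 485/em 535 nm) read for 30 min. Three repeats.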

[12] = system: Staphylococcus aureus; assay: Antimicrobial activity against exponential-phase methicillin-sensitive Staphylococcus aureus ATCC 29213 assessed as membrane permeability at 4 ug/ml after 30 mins by propidium iodide staining-based fluorescence spectrophotometry; assay type: functional, organism-based; method in brief: as §3
[13] = system: Staphylococcus aureus; assay: Bactericidal activity against exponential-phase methicillin-sensitive Staphylococcus aureus ATCC 29213 assessed as log reduction in bacterial count at 4 ug/ml within 2 hrs by time kill analysis; assay type: functional
[14] = system: Staphylococcus aureus; assay: Bactericidal activity against stationary-phase methicillin-sensitive Staphylococcus aureus ATCC 29213 assessed as log reduction in bacterial count at 4 ug/ml within 2 hrs by time kill analysis; assay type: functional
[15] = system: Staphylococcus aureus; assay: Bactericidal activity against stationary-phase vancomycin-resistant Staphylococcus aureus isolate VRS5 grown on nutrient-depleted CAMHB medium at 2 ug/ml after 24 hrs by time kill analysis
[16] = system: Staphylococcus aureus; assay: Bacteriostatic activity against stationary-phase methicillin-resistant Staphylococcus aureus ATCC 33591 grown on nutrient-depleted CAMHB medium at 8 ug/ml after 24 hrs by time kill analysis; assay type: functional, organism-based; method in brief: as §2
[17] = system: Staphylococcus aureus; assay: Bacteriostatic activity against stationary-phase vancomycin-resistant Staphylococcus aureus isolate VRS5 grown on nutrient-depleted CAMHB medium at 8 ug/ml after 24 hrs by time kill analysis; assay type: functional, organism-based; method in brief: as §2
[18] = system: Staphylococcus aureus; assay: Antimicrobial activity against methicillin-sensitive Staphylococcus aureus ATCC 29213 planktonic cells by broth microdilution method in presence of 0.002% polysorbate 80; assay type: functional
[19] = system: Staphylococcus aureus; assay: Antimicrobial activity against methicillin-sensitive Staphylococcus aureus ATCC 29213 assessed as inhibition of biofilm formation after 24 hrs by serial dilution method in presence of 0.002% polysorbate 80; assay type: functional
[20] = system: Staphylococcus aureus; assay: Antimicrobial activity against 4.6 X 10^6 CFU/peg methicillin-susceptible Staphylococcus aureus ATCC 29213 planktonic cells by broth microdilution method
[21] = system: Staphylococcus aureus; assay: Antimicrobial activity against methicillin-resistant Staphylococcus aureus ATCC 33591 planktonic cells by broth microdilution method in presence of 0.002% polysorbate 80; assay type: functional
[22] = system: Staphylococcus aureus; assay: Antimicrobial activity against vancomycin-resistant Staphylococcus aureus isolate VRS5 planktonic cells by broth microdilution method in presence of 0.002% polysorbate 80; assay type: functional
[23] = system: Staphylococcus aureus; assay: Antimicrobial activity against methicillin-resistant Staphylococcus aureus ATCC 33591 assessed as inhibition of biofilm formation after 24 hrs by serial dilution method in presence of 0.002% polysorbate 80; assay type: functional
[24] = system: Homo sapiens; assay: fCmax in human at 450 […]; assay type: ADME, organism-based; conditions: in vivo
[25] = system: Staphylococcus aureus; assay: Antimicrobial activity against exponential-phase methicillin-sensitive Staphylococcus aureus ATCC 29213 grown on nutrient-depleted CAMHB medium assessed as membrane depolarization at 16 ug/ml after 30 mins using DiSC3(5) dye based fluorescence spectrophotometry; assay type: functional, organism-based
Method in brief: (§4)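 MSSA ATCC 29213 exponential-phase cells (OD600 ≈0.25 subculture in CAMHB) or stationary-phase cells were washed in 10 mM HEPES-Cl pH 7.5 with 50 μg/ml CaCl2; buffer had 5 mM glucose for exponential cells and none for stationary cells. Cells were loaded with 1.5 μM DiSC3(5) for 30 min in the dark, then diluted to OD600 0.005. Drug was added without polysorbate 80 and fluorescence (ex 612/em 665 nm) followed in real time for 30 min. Three repeats; one shown.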

[26] = system: Staphylococcus aureus; assay: Antimicrobial activity against stationary-phase methicillin-sensitive Staphylococcus aureus ATCC 29213 grown on nutrient-depleted CAMHB medium assessed as membrane depolarization at 16 ug/ml after 30 mins using DiSC3(5) dye based fluorescence spectrophotometry; assay type: functional, organism-based; method in brief: as §4
[27] = system: Staphylococcus aureus; assay: Bactericidal activity against stationary-phase vancomycin-resistant Staphylococcus aureus isolate VRS5 grown on nutrient-depleted CAMHB medium 16 ug/ml after 24 hrs by time kill analysis; assay type: functional, organism-based; method in brief: as §2
[28] = system: Staphylococcus aureus; assay: Antimicrobial activity against stationary-phase methicillin-sensitive Staphylococcus aureus ATCC 29213 grown on nutrient-depleted CAMHB medium assessed as membrane permeability at 16 ug/ml after 30 mins by propidium iodide staining-based fluorescence spectrophotometry; assay type: functional, organism-based
Method in brief: (§5)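 Cells prepared as for depolarization: exponential-phase ATCC 29213 in HEPES-CaCl2 buffer with 5 mM glucose, stationary-phase without glucose, final OD600 0.005. Stained with 5 μM Syto 9 plus 30 μM propidium iodide. Fluorescence (ex 485/em 535 nm) monitored for 30 min after drug addition, without polysorbate 80. Three repeats; one shown.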

[29] = system: Staphylococcus aureus; assay: Antimicrobial activity against exponential-phase methicillin-sensitive Staphylococcus aureus ATCC 29213 grown on nutrient-depleted CAMHB medium assessed as membrane permeability at 16 ug/ml after 30 mins by propidium iodide staining-based fluorescence spectrophotometry; assay type: functional, organism-based; method in brief: as §5
[30] = system: Staphylococcus aureus; assay: Bactericidal activity against exponential-phase methicillin-sensitive Staphylococcus aureus ATCC 29213 assessed as log reduction in bacterial count at 16 ug/ml within 15 mins by time kill analysis; assay type: functional
Method in brief: (§6)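 Short (2-h) time-kill of ATCC 29213 at OD600 0.005 (~10^6 CFU/ml) in 10 mM HEPES-Cl pH 7.5 with 50 μg/ml CaCl2. Exponential cells had 5 mM glucose and stationary cells none. Oritavancin was tested without polysorbate 80; viable counts were taken by serial dilution plating. Three repeats; one shown.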

[31] = system: Staphylococcus aureus; assay: Bactericidal activity against stationary-phase methicillin-sensitive Staphylococcus aureus ATCC 29213 assessed as log reduction in bacterial count at 16 ug/ml within 2 hrs by time kill analysis; assay type: functional; method in brief: as §6
[32] = system: Staphylococcus aureus; assay: Inhibition of cell division in stationary-phase methicillin-resistant Staphylococcus aureus ATCC 43300 assessed as absence of appearance of septal midline at 16 ug/ml by transmission electron microscopy; assay type: functional, organism-based
Method in brief: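 Stationary-phase MRSA ATCC 43300 (5 × 10^7 CFU/ml) exposed for 3 h in nutrient-depleted CAMHB. Cells were fixed in 2.5% glutaraldehyde, post-fixed in 2% osmium tetroxide and en bloc stained with uranyl acetate. Samples were ethanol-dehydrated, embedded in LR White, thin-sectioned, and stained with uranyl acetate/lead citrate. Septa were viewed by TEM at 100 kV.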

[33] = system: Staphylococcus aureus; assay: Antimicrobial activity against vancomycin-resistant Staphylococcus aureus isolate VRS5 assessed as inhibition of biofilm formation after 24 hrs by serial dilution method in presence of 0.002% polysorbate 80; assay type: functional
[34] = system: Staphylococcus aureus; assay: Antimicrobial activity against 4.6 X 10^6 CFU/peg methicillin-susceptible Staphylococcus aureus ATCC 29213 assessed as inhibition of biofilm formation after 24 hrs by serial dilution method

Row | Structure (SMILES) | Activity [3] | Activity [4] | Activity [5] | Activity [6] | Activity [7] | Activity [8] | Activity [9] | Activity [10] | Activity [15] | MIC [18] | MBEC [19] | MIC [22] | MBEC [23] | also measured
1 | CCCCCCCCCC(=O)N[C@@H](Cc1c[nH]c2ccccc12)C(=O)N[C@H](CC(N)=O)C(=O)N[C@@H](CC(=O)O)C(=O)N[C@@H]1C(=O)NCC(=O)N[C@@H](CCCN)C(=O)N[C@@H](CC(=O)O)C(=O)N[C@H](C)C(=O)N[C@@H](CC(=O)O)C(=O)NCC(=O)N[C@H](CO)C(=O)N[C@@H]([C@H](C)CC(=O)O)C(=O)N[C@@H](CC(=O)c2ccccc2N)C(=O)O[C@@H]1C | inactive | inactive | Active | Active | Active | Active | Active | inactive | inactive |  |  |  |  | Activity [1]: Active; Activity [2]: inactive; Activity [11]: inactive; Activity [12]: Active; FC [13]: 3.4; FC [14]: 0.7
2 | CC(=O)NC[C@H]1CN(c2ccc(N3CCOCC3)c(F)c2)C(=O)O1 [LINEZOLID] |  |  |  |  |  |  |  |  |  | 8 µg/mL | >128 µg/mL |  |  | Activity [16]: inactive; Activity [17]: inactive; MIC [20]: 8 µg/mL (≈ 23.7 µM)
3 | CO[C@H]1/C=C/O[C@@]2(C)Oc3c(C)c(O)c4c(O)c(c(/C=N/N5CCN(C)CC5)c(O)c4c3C2=O)NC(=O)/C(C)=C\C=C\[C@H](C)[C@H](O)[C@@H](C)[C@@H](O)[C@@H](C)[C@H](OC(C)=O)[C@@H]1C [RIFAMPIN] |  |  |  |  |  | Active | Active | inactive | inactive | < 0.02 µg/mL | 4 µg/mL | < 0.03 µg/mL | 0.25 µg/mL | MIC [21]: < 0.03 µg/mL; fCmax [24]: 2 µg/mL
4 | CN[C@H](CC(C)C)C(=O)N[C@H]1C(=O)N[C@@H](CC(N)=O)C(=O)N[C@H]2C(=O)N[C@H]3C(=O)N[C@H](C(=O)N[C@H](C(=O)O)c4cc(O)cc(O)c4-c4cc3ccc4O)[C@H](O)c3ccc(c(Cl)c3)Oc3cc2cc(c3O[C@@H]2O[C@H](CO)[C@@H](O)[C@H](O)[C@H]2O[C@H]2C[C@](C)(N)[C@H](O)[C@H](C)O2)Oc2ccc(cc2Cl)[C@H]1O [VANCOMYCIN] | inactive | inactive | Active | Active | Active |  |  |  |  |  | >128 µg/mL | > 128 µg/mL | >=128 ug ml-1 | Activity [25]: inactive; Activity [26]: inactive; Activity [27]: inactive; Activity [28]: inactive; Activity [29]: inactive; Activity [30]: inactive; Activity [31]: inactive; inhibition [32]: inactive; MBEC [33]: >128 µg/mL; MBEC [34]: >128 µg/mL
